Calls of active or inactive are those of the source. The rule behind the calls is not given here.
What was measured:
Blastomyces dermatitidis [1] = assay: Antifungal activity against Blastomyces dermatitidis Gilchrist & Stokes isolate 1099 at 100 ug/ml after 1 week (reference value: 14 mm); assay type: functional
Histoplasma capsulatum [2] = assay: Antifungal activity against Histoplasma capsulatum Darling isolate 1098 at 80 ug/ml after 1 week (reference value: 12 mm); assay type: functional
Blastomyces dermatitidis [3] = assay: Antifungal activity against Blastomyces dermatitidis Gilchrist & Stokes isolate 1099 at 40 ug/ml after 1 week (reference value: 14 mm); assay type: functional
Histoplasma capsulatum [4] = assay: Antifungal activity against Histoplasma capsulatum Darling isolate 1106 at 10 ug/ml after 3 weeks (reference value: 31 mm); assay type: functional; conditions: Darling isolate 1106, 504 h, read-out: DIZ
Blastomyces dermatitidis [5] = assay: Antifungal activity against Blastomyces dermatitidis Gilchrist & Stokes isolate 1107 at 60 ug/ml after 1 week (reference value: 20 mm); assay type: functional
Histoplasma capsulatum [6] = assay: Antifungal activity against Histoplasma capsulatum Darling isolate 1106 at 60 ug/ml after 3 weeks (reference value: 31 mm); assay type: functional
Blastomyces dermatitidis [7] = assay: Antifungal activity against Blastomyces dermatitidis Gilchrist & Stokes isolate 1099 at 1 ug/ml after 2 weeks (reference value: 27 mm); assay type: functional; conditions: Gilchrist & Stokes isolate 1099, 336 h, read-out: DIZ
Outline: (§1)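 Mycelial phase grown on Sabouraud dextrose agar at 25°C. Agar pH was set to 6 before the test solution was added and was 5.0-5.5 after. Test solutions contained HOAc and Me2SO, and solvent and blank controls were included. Each quadrant was center-inoculated with a 2 × 2 mm piece of a 2-week-old mycelial culture. Colony diameter was measured weekly for 3 weeks and reported as total increments (mm). Duplicates were run.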

Histoplasma capsulatum [8] = assay: Antifungal activity against Histoplasma capsulatum Darling isolate 1106 at 1 ug/ml after 3 weeks (reference value: 31 mm); assay type: functional; conditions: Darling isolate 1106, 504 h, read-out: DIZ
Blastomyces dermatitidis [9] = assay: Antifungal activity against Blastomyces dermatitidis Gilchrist & Stokes isolate 1099 at 40 ug/ml after 2 weeks (reference value: 27 mm); assay type: functional; conditions: Gilchrist & Stokes isolate 1099, 336 h, read-out: DIZ; outline: as §1
Histoplasma capsulatum [10] = assay: Antifungal activity against Histoplasma capsulatum Darling isolate 1106 at 80 ug/ml after 2 weeks (reference value: 25 mm); assay type: functional
Histoplasma capsulatum [11] = assay: Antifungal activity against Histoplasma capsulatum Darling isolate 1106 at 1 ug/ml after 2 weeks (reference value: 25 mm); assay type: functional; conditions: Darling isolate 1106, 336 h, read-out: DIZ
Histoplasma capsulatum [12] = assay: Antifungal activity against Histoplasma capsulatum Darling isolate 1106 at 80 ug/ml after 3 weeks (reference value: 31 mm); assay type: functional
Histoplasma capsulatum [13] = assay: Antifungal activity against Histoplasma capsulatum Darling isolate 1098 at 40 ug/ml after 2 weeks (reference value: 21 mm); assay type: functional; conditions: Darling isolate 1098, 336 h, read-out: DIZ
Histoplasma capsulatum [14] = assay: Antifungal activity against Histoplasma capsulatum Darling isolate 1106 at 60 ug/ml after 1 week (reference value: 14 mm); assay type: functional
Histoplasma capsulatum [15] = assay: Antifungal activity against Histoplasma capsulatum Darling isolate 1106 at 40 ug/ml after 1 week (reference value: 14 mm); assay type: functional
Histoplasma capsulatum [16] = assay: Antifungal activity against Histoplasma capsulatum Darling isolate 1098 at 60 ug/ml after 3 weeks (reference value: 28 mm); assay type: functional; conditions: Darling isolate 1098, 504 h, read-out: DIZ
Blastomyces dermatitidis [17] = assay: Antifungal activity against Blastomyces dermatitidis Gilchrist & Stokes isolate 1107 at 1 ug/ml after 1 week (reference value: 20 mm); assay type: functional, organism-based; outline: as §1
Histoplasma capsulatum [18] = assay: Antifungal activity against Histoplasma capsulatum Darling isolate 1098 at 10 ug/ml after 3 weeks (reference value: 28 mm); assay type: functional; conditions: Darling isolate 1098, 504 h, read-out: DIZ
Blastomyces dermatitidis [19] = assay: Antifungal activity against Blastomyces dermatitidis Gilchrist & Stokes isolate 1107 at 80 ug/ml after 3 weeks (reference value: 40 mm); assay type: functional; conditions: Gilchrist & Stokes isolate 1107, 504 h, read-out: DIZ; outline: as §1
Histoplasma capsulatum [20] = assay: Antifungal activity against Histoplasma capsulatum Darling isolate 1098 at 80 ug/ml after 2 weeks (reference value: 21 mm); assay type: functional
Histoplasma capsulatum [21] = assay: Antifungal activity against Histoplasma capsulatum Darling isolate 1098 at 10 ug/ml after 2 weeks (reference value: 21 mm); assay type: functional; conditions: Darling isolate 1098, 336 h, read-out: DIZ
Blastomyces dermatitidis [22] = assay: Antifungal activity against Blastomyces dermatitidis Gilchrist & Stokes isolate 1099 at 80 ug/ml after 2 weeks (reference value: 27 mm); assay type: functional
Histoplasma capsulatum [23] = assay: Antifungal activity against Histoplasma capsulatum Darling isolate 1098 at 60 ug/ml after 1 week (reference value: 12 mm); assay type: functional
Blastomyces dermatitidis [24] = assay: Antifungal activity against Blastomyces dermatitidis Gilchrist & Stokes isolate 1099 at 10 ug/ml after 2 weeks (reference value: 27 mm); assay type: functional; conditions: Gilchrist & Stokes isolate 1099, 336 h, read-out: DIZ; outline: as §1
Histoplasma capsulatum [25] = assay: Antifungal activity against Histoplasma capsulatum Darling isolate 1098 at 40 ug/ml after 3 weeks (reference value: 28 mm); assay type: functional; conditions: Darling isolate 1098, 504 h, read-out: DIZ
Blastomyces dermatitidis [26] = assay: Antifungal activity against Blastomyces dermatitidis Gilchrist & Stokes isolate 1099 at 20 ug/ml after 1 week (reference value: 14 mm); assay type: functional; outline: as §1
Blastomyces dermatitidis [27] = assay: Antifungal activity against Blastomyces dermatitidis Gilchrist & Stokes isolate 1107 at 1 ug/ml after 3 weeks (reference value: 40 mm); assay type: functional; conditions: Gilchrist & Stokes isolate 1107, 504 h, read-out: DIZ; outline: as §1
Histoplasma capsulatum [28] = assay: Antifungal activity against Histoplasma capsulatum Darling isolate 1098 at 40 ug/ml after 1 week (reference value: 12 mm); assay type: functional; conditions: Darling isolate 1098, 168 h, read-out: DIZ
Histoplasma capsulatum [29] = assay: Antifungal activity against Histoplasma capsulatum Darling isolate 1098 at 1 ug/ml after 1 week (reference value: 12 mm); assay type: functional; conditions: Darling isolate 1098, 168 h, read-out: DIZ
Histoplasma capsulatum [30] = assay: Antifungal activity against Histoplasma capsulatum Darling isolate 1098 at 60 ug/ml after 2 weeks (reference value: 21 mm); assay type: functional; conditions: Darling isolate 1098, 336 h, read-out: DIZ
Histoplasma capsulatum [31] = assay: Antifungal activity against Histoplasma capsulatum Darling isolate 1098 at 20 ug/ml after 2 weeks (reference value: 21 mm); assay type: functional; conditions: Darling isolate 1098, 336 h, read-out: DIZ
Histoplasma capsulatum [32] = assay: Antifungal activity against Histoplasma capsulatum Darling isolate 1106 at 80 ug/ml after 1 week (reference value: 14 mm); assay type: functional
Blastomyces dermatitidis [33] = assay: Antifungal activity against Blastomyces dermatitidis Gilchrist & Stokes isolate 1107 at 10 ug/ml after 1 week (reference value: 20 mm); assay type: functional; outline: as §1
Blastomyces dermatitidis [34] = assay: Antifungal activity against Blastomyces dermatitidis Gilchrist & Stokes isolate 1099 at 1 ug/ml after 3 weeks (reference value: 34 mm); assay type: functional; conditions: Gilchrist & Stokes isolate 1099, 504 h, read-out: DIZ; outline: as §1
Blastomyces dermatitidis [35] = assay: Antifungal activity against Blastomyces dermatitidis Gilchrist & Stokes isolate 1107 at 20 ug/ml after 2 weeks (reference value: 35 mm); assay type: functional; conditions: Gilchrist & Stokes isolate 1107, 336 h, read-out: DIZ
Blastomyces dermatitidis [36] = assay: Antifungal activity against Blastomyces dermatitidis Gilchrist & Stokes isolate 1099 at 20 ug/ml after 3 weeks (reference value: 34 mm); assay type: functional; conditions: Gilchrist & Stokes isolate 1099, 504 h, read-out: DIZ
Blastomyces dermatitidis [37] = assay: Antifungal activity against Blastomyces dermatitidis Gilchrist & Stokes isolate 1107 at 20 ug/ml after 3 weeks (reference value: 40 mm); assay type: functional; conditions: Gilchrist & Stokes isolate 1107, 504 h, read-out: DIZ
Histoplasma capsulatum [38] = assay: Antifungal activity against Histoplasma capsulatum Darling isolate 1106 at 20 ug/ml after 3 weeks (reference value: 31 mm); assay type: functional; conditions: Darling isolate 1106, 504 h, read-out: DIZ
Histoplasma capsulatum [39] = assay: Antifungal activity against Histoplasma capsulatum Darling isolate 1098 at 20 ug/ml after 3 weeks (reference value: 28 mm); assay type: functional; conditions: Darling isolate 1098, 504 h, read-out: DIZ
Blastomyces dermatitidis [40] = assay: Antifungal activity against Blastomyces dermatitidis Gilchrist & Stokes isolate 1099 at 20 ug/ml after 2 weeks (reference value: 27 mm); assay type: functional; conditions: Gilchrist & Stokes isolate 1099, 336 h, read-out: DIZ
[41] = Darling isolate 1098, 168 h, read-out: DIZ
[42] = Darling isolate 1106, 504 h, read-out: DIZ
[43] = Darling isolate 1106, 168 h, read-out: DIZ

Compound: C[C@@H]1[C@H](O)[C@@H](C)/C=C/C=C/C=C/C=C/C=C/C=C/C=C/[C@H](O[C@@H]2O[C@H](C)[C@@H](O)[C@H](N)[C@@H]2O)C[C@@H]2O[C@](O)(C[C@@H](O)C[C@@H](O)[C@H](O)CC[C@@H](O)C[C@@H](O)CC(=O)O[C@H]1C)C[C@H](O)[C@H]2C(=O)O [AMPHOTERICIN B]
- Activity (Blastomyces dermatitidis [1]): Active
- zone of inhibition at 80 µg/mL (Histoplasma capsulatum [2]; [41]): 4 mm
- Activity (Blastomyces dermatitidis [3]): Active
- zone of inhibition at 10 µg/mL (Histoplasma capsulatum [4]): 17 mm
- Activity (Blastomyces dermatitidis [5]): inactive
- zone of inhibition at 60 µg/mL (Histoplasma capsulatum [6]; [42]): 13 mm
- zone of inhibition at 1 µg/mL (Blastomyces dermatitidis [7]): 10 mm
- zone of inhibition at 1 µg/mL (Histoplasma capsulatum [8]): 24 mm
- zone of inhibition at 40 µg/mL (Blastomyces dermatitidis [9]): 2 mm
- zone of inhibition at 80 µg/mL (Histoplasma capsulatum [10]; Darling isolate 1106, 336 h, read-out: DIZ): 7 mm
- zone of inhibition at 1 µg/mL (Histoplasma capsulatum [11]): 18 mm
- zone of inhibition at 80 µg/mL (Histoplasma capsulatum [12]; [42]): 12 mm
- zone of inhibition at 40 µg/mL (Histoplasma capsulatum [13]): 11 mm
- zone of inhibition at 60 µg/mL (Histoplasma capsulatum [14]; [43]): 6 mm
- zone of inhibition at 40 µg/mL (Histoplasma capsulatum [15]; [43]): 6 mm
- zone of inhibition at 60 µg/mL (Histoplasma capsulatum [16]): 13 mm
- Activity (Blastomyces dermatitidis [17]): inactive
- zone of inhibition at 10 µg/mL (Histoplasma capsulatum [18]): 19 mm
- zone of inhibition at 80 µg/mL (Blastomyces dermatitidis [19]): 15 mm
- zone of inhibition at 80 µg/mL (Histoplasma capsulatum [20]; Darling isolate 1098, 336 h, read-out: DIZ): 10 mm
- zone of inhibition at 10 µg/mL (Histoplasma capsulatum [21]): 14 mm
- Activity (Blastomyces dermatitidis [22]): Active
- zone of inhibition at 60 µg/mL (Histoplasma capsulatum [23]; [41]): 4 mm
- zone of inhibition at 10 µg/mL (Blastomyces dermatitidis [24]): 6 mm
- zone of inhibition at 40 µg/mL (Histoplasma capsulatum [25]): 16 mm
- Activity (Blastomyces dermatitidis [26]): Active
- zone of inhibition at 1 µg/mL (Blastomyces dermatitidis [27]): 32 mm
- zone of inhibition at 40 µg/mL (Histoplasma capsulatum [28]): 5 mm
- zone of inhibition at 1 µg/mL (Histoplasma capsulatum [29]): 9 mm
- zone of inhibition at 60 µg/mL (Histoplasma capsulatum [30]): 9 mm
- zone of inhibition at 20 µg/mL (Histoplasma capsulatum [31]): 12 mm
- zone of inhibition at 80 µg/mL (Histoplasma capsulatum [32]; [43]): 5 mm
- Activity (Blastomyces dermatitidis [33]): inactive
- zone of inhibition at 1 µg/mL (Blastomyces dermatitidis [34]): 19 mm

Compound: C[C@@H]1CC[C@@H](c2ccoc2)N2C(O)[C@@](C)(Sc3ccccc3)CC[C@@H]12 (some centres not stated)
- Activity (Blastomyces dermatitidis [1]): Active
- Activity (Histoplasma capsulatum [2]): Active
- zone of inhibition at 20 µg/mL (Blastomyces dermatitidis [35]): 18 mm
- zone of inhibition at 20 µg/mL (Blastomyces dermatitidis [36]): 18 mm
- Activity (Blastomyces dermatitidis [3]): inactive
- zone of inhibition at 10 µg/mL (Histoplasma capsulatum [4]): 25 mm
- zone of inhibition at 20 µg/mL (Blastomyces dermatitidis [37]): 22 mm
- Activity (Blastomyces dermatitidis [5]): Active
- zone of inhibition at 20 µg/mL (Histoplasma capsulatum [38]): 15 mm
- Activity (Histoplasma capsulatum [6]): Active
- zone of inhibition at 40 µg/mL (Blastomyces dermatitidis [9]): 10 mm
- Activity (Histoplasma capsulatum [10]): Active
- Activity (Histoplasma capsulatum [12]): Active
- zone of inhibition at 40 µg/mL (Histoplasma capsulatum [13]): 9 mm
- Activity (Histoplasma capsulatum [14]): Active
- Activity (Histoplasma capsulatum [15]): inactive
- zone of inhibition at 60 µg/mL (Histoplasma capsulatum [16]): 8 mm
- zone of inhibition at 10 µg/mL (Histoplasma capsulatum [18]): 25 mm
- zone of inhibition at 80 µg/mL (Blastomyces dermatitidis [19]): 7 mm
- Activity (Histoplasma capsulatum [20]): Active
- zone of inhibition at 10 µg/mL (Histoplasma capsulatum [21]): 19 mm
- Activity (Blastomyces dermatitidis [22]): Active
- Activity (Histoplasma capsulatum [23]): Active
- zone of inhibition at 10 µg/mL (Blastomyces dermatitidis [24]): 20 mm
- zone of inhibition at 40 µg/mL (Histoplasma capsulatum [25]): 13 mm
- zone of inhibition at 20 µg/mL (Histoplasma capsulatum [39]): 18 mm
- zone of inhibition at 20 µg/mL (Blastomyces dermatitidis [26]; Gilchrist & Stokes isolate 1099, 168 h, read-out: DIZ): 7 mm
- zone of inhibition at 20 µg/mL (Blastomyces dermatitidis [40]): 14 mm
- zone of inhibition at 40 µg/mL (Histoplasma capsulatum [28]): 6 mm
- zone of inhibition at 60 µg/mL (Histoplasma capsulatum [30]): 2 mm
- zone of inhibition at 20 µg/mL (Histoplasma capsulatum [31]): 14 mm
- Activity (Histoplasma capsulatum [32]): Active
- zone of inhibition at 10 µg/mL (Blastomyces dermatitidis [33]; Gilchrist & Stokes isolate 1107, 168 h, read-out: DIZ): 13 mm
